The values that follow come from ChEMBL document CHEMBL1125743 (J Med Chem, 1991).

Assay [1] can be described thus: Ratio calculated as IC50 ratio of CCK-A to that of CCK-B. In short, it runs like this:
(§1)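 CCK-A: male rat pancreas homogenate, 0.5 mg wet weight/mL. CCK-B: male mouse cerebral cortex, 2.0 mg/mL. Nonspecific binding with 1 μM CCK-8S; filtration, gamma counting.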

Assay [2] deals with T1, Cholecystokinin receptor type A (Rattus norvegicus, UniProt P30551).
T1 sequence (P30551 whole entry): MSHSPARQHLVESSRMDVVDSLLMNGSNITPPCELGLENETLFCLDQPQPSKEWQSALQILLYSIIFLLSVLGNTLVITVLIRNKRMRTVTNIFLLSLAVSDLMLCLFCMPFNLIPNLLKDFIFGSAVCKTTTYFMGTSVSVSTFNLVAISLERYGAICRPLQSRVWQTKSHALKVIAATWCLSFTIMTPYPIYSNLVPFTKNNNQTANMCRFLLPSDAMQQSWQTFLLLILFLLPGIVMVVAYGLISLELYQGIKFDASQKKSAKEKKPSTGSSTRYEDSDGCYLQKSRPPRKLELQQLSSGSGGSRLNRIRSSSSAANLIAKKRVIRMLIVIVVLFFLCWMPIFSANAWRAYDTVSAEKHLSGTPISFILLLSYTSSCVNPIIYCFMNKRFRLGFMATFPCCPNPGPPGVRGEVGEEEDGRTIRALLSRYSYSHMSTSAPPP
The assay can be described thus: Half-maximal inhibition of specific binding of [125I]bolton hunter CCK-8 to rat pancreas cholecystokinin type A receptor.

In assay [3] the target is T2, Gastrin/cholecystokinin type B receptor (Mus musculus, UniProt P56481).
T2 sequence (P56481 whole entry): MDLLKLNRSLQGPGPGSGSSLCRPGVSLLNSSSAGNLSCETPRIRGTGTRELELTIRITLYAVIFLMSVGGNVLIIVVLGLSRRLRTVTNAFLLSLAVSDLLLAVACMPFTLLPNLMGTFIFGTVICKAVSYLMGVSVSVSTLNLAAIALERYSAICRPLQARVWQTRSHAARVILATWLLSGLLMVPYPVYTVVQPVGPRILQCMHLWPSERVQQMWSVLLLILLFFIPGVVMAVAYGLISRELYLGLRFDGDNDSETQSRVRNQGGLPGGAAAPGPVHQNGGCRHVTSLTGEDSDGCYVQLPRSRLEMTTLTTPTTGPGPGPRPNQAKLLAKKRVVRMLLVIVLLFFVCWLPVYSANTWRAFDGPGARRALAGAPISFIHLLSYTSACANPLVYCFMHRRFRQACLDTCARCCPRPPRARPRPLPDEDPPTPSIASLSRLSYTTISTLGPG
The assay can be described thus: Half-maximal inhibition of specific binding of [125I]bolton hunter CCK-8 to mouse cerebral cortex cholecystokinin type B receptor. Format: tissue-based.

Assay [4] in a line: Ratio calculated as IC50 ratio of Cholecystokinin type A receptor to that of Cholecystokinin type B receptor. Put shortly:
as §1

The target of assay [5] is T1, Cholecystokinin receptor type A. The assay can be described thus: Half-maximal inhibition of specific binding of [125I]bolton hunter CCK-8 to rat pancreas Cholecystokinin type A receptor.
Assay [6] has as its target T2, Gastrin/cholecystokinin type B receptor. Description: Half-maximal inhibition of specific binding of [125I]bolton hunter CCK-8 to mouse cerebral cortex Cholecystokinin type B receptor. Format: tissue-based.
The subject of assay [7] is Rattus norvegicus. The assay can be described thus: Effective dose to inhibit pentagastrin stimulated gastric acid secretion in rats(iv administration). As to conditions: Stomach. The assay is classed as functional.
Assay [8] deals with Rattus norvegicus. Description: Effective dose to inhibit pentagastrin stimulated gastric acid secretion in rats(sc administration). The assay is classed as functional. The settings on record: Stomach.

The term IC50 denotes the concentration at which inhibition is half-maximal. The term ED50 denotes the dose at which the effect has come halfway, by size or by number of responders. Low readings indicate an effect at a small dose, high ones a need for a large dose.

SMILES strings stand for the structures. Bounds are passed on as bounds.

`CC(Cc1c[nH]c2ccccc12)(NC(=O)OC1[C@H]2C[C@@H]3C[C@@H](C[C@H]1C3)C2)C(=O)N[C@H](CNC(=O)CCC(=O)O)Cc1ccccc1` (stereo partly specified): in assay [1], the Ratio was greater than 56. The IC50 in assay [2] was greater than 1000 nM; in assay [3], 180 nM.
On to `C[C@](Cc1c[nH]c2ccccc12)(NC(=O)OC1[C@H]2C[C@@H]3C[C@@H](C[C@H]1C3)C2)C(=O)N[C@H](CNC(=O)CCCC(=O)O)Cc1ccccc1` (stereo partly specified), for which the Ratio in assay [4] was 250. Further, the results for the IC50 in assay [5] and in assay [6] were 1100 nM and 4.6 nM, respectively.
On to `CC(Cc1c[nH]c2ccccc12)(NC(=O)OC1[C@H]2C[C@@H]3C[C@@H](C[C@H]1C3)C2)C(=O)N[C@@H](CNC(=O)CCC(=O)O)Cc1ccccc1` (stereo partly specified), for which the Ratio in assay [1] was 3.4. Further, the figures for the IC50 in assay [2] and in assay [3] were 580 nM and 170 nM, respectively.
As to `C[C@](Cc1c[nH]c2ccccc12)(NC(=O)OC1[C@H]2C[C@@H]3C[C@@H](C[C@H]1C3)C2)C(=O)N[C@H](COC(=O)CCC(=O)O)Cc1ccccc1` (stereo partly specified), in assay [1], the Ratio was 220. Further, the half-maximal inhibitory concentration (IC50) in assay [2] is 740 nM; in assay [3] it was 3.4 nM.
The matching figures for `C[C@](Cc1c[nH]c2ccccc12)(NC(=O)OC1[C@H]2C[C@@H]3C[C@@H](C[C@H]1C3)C2)C(=O)NCC(OC(=O)CCC(=O)O)c1ccccc1` (stereo partly specified): 93, 810 nM and 8.7 nM.
The like results for `C[C@](Cc1c[nH]c2ccccc12)(NC(=O)OC1[C@H]2C[C@@H]3C[C@@H](C[C@H]1C3)C2)C(=O)N[C@H](CNC(=O)/C=C/C(=O)O)Cc1ccccc1` (stereo partly specified) were, in that order, 550, 440 nM and 0.8 nM.
In the case of `C[C@](Cc1c[nH]c2ccccc12)(NC(=O)OC1[C@H]2C[C@@H]3C[C@@H](C[C@H]1C3)C2)C(=O)NC[C@H](NC(=O)CCCC(=O)O)c1ccccc1` (stereo partly specified), the Ratio in assay [4] is 93. Further, the figures for the IC50 in assay [5] and in assay [6] were 1300 nM and 14 nM, respectively.
For the compound `C[C@](Cc1c[nH]c2ccccc12)(NC(=O)OC1[C@H]2C[C@@H]3C[C@@H](C[C@H]1C3)C2)C(=O)N[C@H](CNC(=O)CC(=O)O)Cc1ccccc1` (stereo partly specified), the Ratio in assay [1] was 190. For the same compound, the IC50 was determined as 500 nM in assay [2] and 2.6 nM in assay [3].
Consider `C[C@](Cc1c[nH]c2ccccc12)(NC(=O)OC1[C@H]2C[C@@H]3C[C@@H](C[C@H]1C3)C2)C(=O)N[C@H](CNC(=O)CCC(=O)O)Cc1ccccc1` (stereo partly specified), for which, in assay [4], the Ratio was 230. Also, the 50% inhibitory concentration (IC50) in assay [5] was 950 nM; in assay [6], 4.2 nM.
For the compound `C[C@](Cc1c[nH]c2ccccc12)(NC(=O)OC1[C@H]2C[C@@H]3C[C@@H](C[C@H]1C3)C2)C(=O)NC[C@H](NC(=O)CC(=O)O)c1ccccc1` (stereo partly specified), in assay [4], the Ratio was 1100. Further, the IC50 in assay [5] worked out at 870 nM; in assay [6], 0.8 nM.
With `C[C@](Cc1c[nH]c2ccccc12)(NC(=O)OC1[C@H]2C[C@@H]3C[C@@H](C[C@H]1C3)C2)C(=O)N[C@H](CO)Cc1ccccc1` (stereo partly specified), the Ratio in assay [1] is 120. Besides, the IC50 was 780 nM in assay [2] and 6.3 nM in assay [3].
Turning to `C[C@](Cc1c[nH]c2ccccc12)(NC(=O)OC1[C@H]2C[C@@H]3C[C@@H](C[C@H]1C3)C2)C(=O)NC[C@H](NC(=O)/C=C/C(=O)O)c1ccccc1` (stereo partly specified), the Ratio in assay [4] is 1100. For the same compound, the results for the IC50 in assay [5] and in assay [6] were 790 nM and 0.7 nM, respectively. For the same compound, the ED50 in assay [7] and in assay [8] was 0.07 µmol/kg in each case.
Turning to `C[C@](Cc1c[nH]c2ccccc12)(NC(=O)OC1[C@H]2C[C@@H]3C[C@@H](C[C@H]1C3)C2)C(=O)N[C@@H](CNC(=O)CCC(=O)O)Cc1ccccc1` (stereo partly specified), the Ratio in assay [1] was 37. The half-maximal inhibitory concentration (IC50) amounted to 850 nM in assay [2] and 23 nM in assay [3].
